Test results published in article PMC3398245 (Analytical Biochemistry, 2012).

Columns and labels:
GST-RIP1 kinase domain [1] = biological target: T1, GST-RIP1 kinase domain (Homo sapiens, UniProt Q13546); assay: FP competition assay with fluorescein-Nec-3; assay type: binding; settings: competition with 50 nM 26, 3.4 µM GST-RIP1, 3% DMSO
T1 sequence (Q13546 8-327): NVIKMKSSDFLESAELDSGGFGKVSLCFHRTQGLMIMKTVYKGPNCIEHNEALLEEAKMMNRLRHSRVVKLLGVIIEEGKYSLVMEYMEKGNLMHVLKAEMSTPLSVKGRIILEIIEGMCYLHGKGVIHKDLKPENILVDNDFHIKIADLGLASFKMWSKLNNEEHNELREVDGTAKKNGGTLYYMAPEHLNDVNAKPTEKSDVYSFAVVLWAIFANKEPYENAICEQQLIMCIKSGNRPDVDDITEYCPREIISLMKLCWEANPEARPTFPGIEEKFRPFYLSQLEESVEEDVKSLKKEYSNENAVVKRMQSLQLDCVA
Method in brief: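 Human RIP1 kinase domain (aa 8–327) as a GST fusion, expressed in baculovirus-infected Sf9 cells and purified by glutathione affinity and gel filtration. Tracer (50 nM) preincubated 5 min with 3.4 µM protein. Test compound titrated 0–100 µM at 3% final DMSO, then 10 min incubation. FP read at ex 485/em 535 nm in mP. IC50 from nonlinear variable-slope fit.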

GST-RIP1 kinase domain [2] = biological target: T1, GST-RIP1 kinase domain; assay: FP competition assay with fluorescein-Nec-1; assay type: binding; settings: competition with 50 nM 20, 2.6 µM GST-RIP1, 3% DMSO

| IC50 (GST-RIP1 kinase domain [1]) [µM] | IC50 (GST-RIP1 kinase domain [2]) [µM] | Compound |
| --- | --- | --- |
| 3.9 ± 0.7 | 10.7 ± 1.8 | COc1ccc2c(c1)C1=NN(C(C)=O)C(c3ccc(F)cc3)C1CC2 (stereo not shown) [Compound 7] |
| 7 ± 0.7 | 9.9 ± 0.6 | CN1C(=O)C(Cc2c[nH]c3ccccc23)NC1=S (stereo not shown) [Compound 1] |
